Assay [1] in a line: inhibitors of TNFa-induced NFkB p65 translocation, primary screen, imaging, HUVEC, MLSMR starter and 10KST1 sets (AID 438;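 active means inhibition above 20% together with a positive visual image hit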;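 further: compound added about 3h40 before a 20 min TNFalpha stimulation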;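 on inhibition: signal is the nuclear over cytoplasmic p65 intensity ratio per well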). The following applies: HUVEC TNFa-induced p65 nuclear translocation; cell count: measured here: nuclei count (cytotoxicity indicator), at 2.08 µM; inhibition: at 2 µM, stronger effect = higher value, 0% TNFa-plus-vehicle, 100% no-TNFa wells.
Assay [2] can be described thus: inhibitors of mutant huntingtin aggregation, primary screen, imaging, exon1htt(103Q)mCFP cells, high-content imaging (AID 483).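 Further: compound exposure lasted 3 days before fixation.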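 On nuclei count: percent of the per-plate median nuclei count of sample wells.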 The following applies: exon1htt(103Q)mCFP cell line, aggregate imaging, at 2 µM; inhibition of aggregation: stronger effect = higher value; nuclei count: measured here: cell count, toxicity.
Assay [3] is described as follows: inhibitors of E-selectin induction by TNFa, primary screen, imaging, HUVEC, immunofluorescence, MLSMR starter and 10KST1 sets (AID 487;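 active means visually confirmed hit in the image check and inhibition above 20%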;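 on inhibition: signal is fraction of cell area covered by stained E-selectin grains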;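 on nuclei count: 100% = median nuclei count of all wells on the same plate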). The following applies: HUVEC TNFalpha-induced E-selectin immunofluorescence imaging, at 2 µM; inhibition: stronger effect = higher value; nuclei count: measured here: cell number, toxicity.
Assay [4] concerns the target Voltage-gated potassium channel subunit beta-2 (Rattus norvegicus) (UniProt P62483). Kind of assay: KvBeta enzyme negative modulators, primary screen, biochemical, NADPH fluorescence (AID 622;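 active means fluorescence slope higher than the sample average by over 3 SD, cut at about -0.22 in these data, passing the limit was not always enough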;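 further: slope of raw intensity against log time taken from 70 to 1610 s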). The following applies: recombinant KvBeta, 4-cyanobenzaldehyde reduction, at 10 µM, stronger effect = higher value.
Assay [5] shares this target. Put plainly: KvBeta positive modulators, primary screen, biochemical, NADPH fluorescence (AID 623;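 active means NADPH fluorescence slope more negative than the mean of all samples by about 3 SD, 99.7% confidence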;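 further: fluorescence intensity change per second fitted from 20 to 320 s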). The following applies: Recombinant KvBeta, NADPH fluorescence decrease slope, 10 min; at 10 µM; stronger effect = lower value.
Assay [6] concerns the target Muscarinic acetylcholine receptor M4 (Homo sapiens) (UniProt P08173). Kind of assay: compounds altering M4/GIRK thallium flux, either direction, primary screen, M4 allosteric agonist project, cell-based, HEK293 M4/GIRK, BTC-AM (AID 625;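 active means fluorescence slope after compound addition differing from the mean of all tested samples at 99.7% confidence, mostly higher but some lower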;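 further: thallium influx through GIRK channels coupled to M4 in HEK293 cells with BTC-AM dye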). The following applies: at 10 µM, actives lie on both sides. Put shortly:
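Material: M4/GIRK1/GIRK2 stable HEK293 cell line. Medium: pH 7.3 thallium assay buffer. Dosing: single compound concentration, 10 µM final. Schedule: 1 h dye loading, 2 min kinetic read. Measured by: kinetic fluorescence with BTC-AM dye. Read-out: post-addition slope, 15–24 s, of baseline-normalized fluorescence. Benchmarks: carbachol and DMSO controls.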

A short description of assay [7]: inhibitors of Sendai virus-induced IRF3 signaling, primary screen, TLR/RLR signaling modifier project, cell-based, Sendai virus stimulus, luciferase, 10K MLSCN set (AID 602276;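 active means inhibition at or above 50% at 10 µM; inactive means inhibition below 50%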;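 further: firefly luciferase from ISG56 promoter only with Renilla not read in this screen; 0% = Sendai virus plus DMSO and 100% = medium plus DMSO without virus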). The following applies: HEK293 RL24 IRF3 luciferase reporter, at 10 µM, stronger effect = higher value.
Assay [8] in a line: inhibitors of poly I:C-induced TLR3 signaling, primary screen, cell-based, poly I:C stimulus, luciferase, 10K MLSCN set (AID 602277;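 active means inhibition of the reporter signal at or above 50%; inactive means inhibition below 50%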). The following applies: HEK293-TLR3 RL24 IRF3 luciferase reporter, at 10 µM, stronger effect = higher value.

Activity calls are given as the source filed them.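 How the source made its calls, unless noted: active means visual image review flags a hit and inhibition of aggregation exceeds 20%; inconclusive means visual hit but inhibition at or below 20%; inactive means no hit on visual image review.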

By inhibition is commonly meant the relative decrease from the control value, in per cent.

Muscarinic acetylcholine receptor M4 (Homo sapiens), sequence (P08173 whole entry, looked up): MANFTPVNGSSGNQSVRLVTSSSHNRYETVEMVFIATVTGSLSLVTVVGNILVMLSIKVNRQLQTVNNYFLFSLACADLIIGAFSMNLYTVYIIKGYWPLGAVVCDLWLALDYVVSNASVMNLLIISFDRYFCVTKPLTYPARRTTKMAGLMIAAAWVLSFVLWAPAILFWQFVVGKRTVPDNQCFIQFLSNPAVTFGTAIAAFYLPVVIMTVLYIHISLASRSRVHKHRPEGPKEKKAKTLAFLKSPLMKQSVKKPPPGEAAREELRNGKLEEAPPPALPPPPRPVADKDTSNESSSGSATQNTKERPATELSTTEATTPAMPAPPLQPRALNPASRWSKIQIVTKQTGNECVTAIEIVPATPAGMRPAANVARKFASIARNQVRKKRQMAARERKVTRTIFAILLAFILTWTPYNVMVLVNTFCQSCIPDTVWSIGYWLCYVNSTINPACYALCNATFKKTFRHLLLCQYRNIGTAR
Voltage-gated potassium channel subunit beta-2 (Rattus norvegicus), sequence (P62483 whole entry, looked up): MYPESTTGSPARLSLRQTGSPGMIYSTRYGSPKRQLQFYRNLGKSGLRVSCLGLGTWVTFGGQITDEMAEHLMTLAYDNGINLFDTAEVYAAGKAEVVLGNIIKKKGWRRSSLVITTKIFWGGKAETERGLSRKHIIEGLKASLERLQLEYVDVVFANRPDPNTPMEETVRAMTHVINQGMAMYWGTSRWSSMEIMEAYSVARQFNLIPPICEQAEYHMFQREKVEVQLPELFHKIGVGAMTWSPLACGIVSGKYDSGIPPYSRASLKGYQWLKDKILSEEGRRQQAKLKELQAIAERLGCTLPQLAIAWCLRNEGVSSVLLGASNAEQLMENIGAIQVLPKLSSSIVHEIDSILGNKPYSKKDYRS

As to `CC(C)(C)C(=O)N=C1SC2CS(=O)(=O)CC2N1c1ccc2c(c1)OCO2` (centres undefined), in assay [1], the cell count is 454. For the same molecule, the inhibition in assay [1] is 5.8% (inactive); in assay [3] it was 6.6% (inactive); in assay [7] it was -0.393% (inactive); in assay [8] it was 7.75% (inactive). Further, the inhibition of aggregation in assay [2] was 2% (inactive). Further, the results for the nuclei count in assay [2] and in assay [3] were 96.6% and 132%, respectively. The figures for the fluorescence slope in assay [4] and in assay [6] were -0.546 (inactive) and 0.0052 (inactive), respectively. Besides, the NADPH fluorescence slope in assay [5] is -4.1e-05 (inactive).
For `Cn1c(=O)c2ncn(CC(=O)NCCOc3ccccc3)c2n(C)c1=O`, the cell count in assay [1] is 503. The inhibition in assay [1] was -4.4% (inactive); in assay [3], 43% (inactive); in assay [7], 18% (inactive); in assay [8] it was 14.3% (inactive). Also, the inhibition of aggregation in assay [2] is -3.1% (inactive). Besides, the nuclei count in assay [2] was 98%; in assay [3] it was 91.5%. For the same molecule, the results for the fluorescence slope in assay [4] and in assay [6] were -0.52 (inactive) and 0.00467 (inactive), respectively. In assay [5], the NADPH fluorescence slope is 2.9e-06 (inactive).
`CC1CN(c2nc3ccccn3c(=O)c2/C=C(\C#N)S(=O)(=O)c2ccccc2)CC(C)O1` (centres undefined): the cell count in assay [1] was 570. In addition, the inhibition in assay [1] was 8.1% (inactive); in assay [3], 56.6% (inactive); in assay [7] it was -1.56% (inactive); in assay [8] it was -21.6% (inactive). Besides, the inhibition of aggregation in assay [2] was 3.6% (inactive). For the same molecule, the nuclei count in assay [2] was 98.6%; in assay [3], 104%. Moreover, the results for the fluorescence slope in assay [4] and in assay [6] were -0.513 (inactive) and 0.00288 (inactive), respectively. Moreover, the NADPH fluorescence slope in assay [5] is -0.000138 (inactive).
As for `COc1cccc(OCCOCCN(C)CCO)c1`, the cell count in assay [1] was 313. Also, the inhibition in assay [1] was 1.5% (inactive); in assay [3], 41.3% (inactive); in assay [7] it was -3.56% (inactive); in assay [8], 14.6% (inactive). The inhibition of aggregation in assay [2] was 19.1% (inactive). Besides, the figures for the nuclei count in assay [2] and in assay [3] were 85.9% and 88.1%, respectively. Besides, the fluorescence slope in assay [4] was -0.532 (inactive); in assay [6], 0.00575 (inactive). Further, in assay [5], the NADPH fluorescence slope was -2.5e-05 (inactive).
Turning to `O=C(NC1CCCCC1)C1CC(O)CN1C(=O)OCc1ccccc1` (centres undefined), the cell count in assay [1] worked out at 819. Moreover, the inhibition was -4.1% (inactive) in assay [1], -56.4% (inactive) in assay [3], 2.76% (inactive) in assay [7] and 14.7% (inactive) in assay [8]. Besides, the inhibition of aggregation in assay [2] is 26.1% (inactive). In addition, the nuclei count in assay [2] was determined as 104%; in assay [3] it was 98%. For the same molecule, the results for the fluorescence slope in assay [4] and in assay [6] were -0.564 (inactive) and 0.00452 (inactive), respectively. In assay [5], the NADPH fluorescence slope is -7.5e-06 (inactive).
As to `c1ccc2c(c1)ccc1nnc(-c3ccc4c(c3)OCO4)n12`, the cell count in assay [1] is 338. Further, the inhibition in assay [1] is -1.7% (inactive); in assay [3], -25.6% (inactive); in assay [7], -1.33% (inactive); in assay [8], 25.4% (inactive). Also, the inhibition of aggregation in assay [2] is 18.1% (inactive). Further, the nuclei count in assay [2] came to 87.8%; in assay [3] it was 108%. Also, the figures for the fluorescence slope in assay [4] and in assay [6] were -0.58 (inactive) and 0.00599 (inactive), respectively. In addition, the NADPH fluorescence slope in assay [5] is 1.5e-05 (inactive).
As for `Cc1cc(=O)n2[nH]c(COc3ccccc3)nc2n1`, the cell count in assay [1] turned out to be 203. In addition, the inhibition in assay [1] was -7.9% (inactive); in assay [3] it was -85.5% (inactive); in assay [7], 6.61% (inactive); in assay [8], 14.8% (inactive). Further, in assay [2], the inhibition of aggregation is 31.3% (inactive). Further, the nuclei count is 101% in assay [2] and 91.6% in assay [3]. Further, the fluorescence slope is -0.531 (inactive) in assay [4] and 0.00471 (inactive) in assay [6]. Further, the NADPH fluorescence slope in assay [5] was -4.3e-05 (inactive).
As to `Cc1nc2ccc(S(=O)(=O)NCC(=O)O)cc2s1`, the cell count in assay [1] was determined as 423. Further, the inhibition in assay [1] is 5.2% (inactive); in assay [3] it was -56.1% (inactive); in assay [7] it was -1.77% (inactive); in assay [8], 13% (inactive). In assay [2], the inhibition of aggregation is -3% (inactive). Moreover, the nuclei count in assay [2] was found to be 110%; in assay [3], 118%. The fluorescence slope in assay [4] is -0.45 (inactive); in assay [6], 0.00579 (inactive). For the same molecule, the NADPH fluorescence slope in assay [5] was 4.8e-05 (inactive).
On to `COc1ccc(-n2c(SCCC(=O)O)nnc2-c2ccncc2)cc1`, for which the cell count in assay [1] came to 359. The inhibition was -6.2% (inactive) in assay [1], -27.4% (inactive) in assay [3], 18% (inactive) in assay [7] and 36.6% (inactive) in assay [8]. In assay [2], the inhibition of aggregation is -2.3% (inactive). In addition, the figures for the nuclei count in assay [2] and in assay [3] were 98.2% and 127%, respectively. The fluorescence slope was -0.56 (inactive) in assay [4] and 0.00569 (inactive) in assay [6]. The NADPH fluorescence slope in assay [5] is 4e-06 (inactive).
Take `CCOC(=O)Cn1nnnc1CN(Cc1ccc(OC)cc1)Cc1cc2cc(C)cc(C)c2[nH]c1=O`: in assay [1], the cell count is 614. Besides, the inhibition in assay [1] is 6.2% (inactive); in assay [3], -50.4% (inactive); in assay [7], -8.1% (inactive); in assay [8], -1.09% (inactive). Besides, the inhibition of aggregation in assay [2] is -1.3% (inactive). Also, the nuclei count in assay [2] and in assay [3] was 117% in each case. The fluorescence slope was -0.595 (inactive) in assay [4] and 0.00531 (inactive) in assay [6]. In addition, the NADPH fluorescence slope in assay [5] was -3.9e-05 (inactive).
As to `CC(C)(C)C(=O)Oc1cc(N)n(S(=O)(=O)c2ccccc2)n1`, the cell count in assay [1] amounted to 228. Besides, the inhibition in assay [1] was -0.3% (inactive); in assay [3] it was -24.6% (inactive); in assay [7] it was -12% (inactive); in assay [8] it was -7.53% (inactive). The inhibition of aggregation in assay [2] is -1.1% (inactive). Besides, the results for the nuclei count in assay [2] and in assay [3] were 109% and 129%, respectively. Besides, the fluorescence slope in assay [4] is -0.52 (inactive); in assay [6] it was 0.00539 (inactive). Moreover, the NADPH fluorescence slope in assay [5] was -5.6e-05 (inactive).
Take `O=C(O)CCN1C(=O)c2ccccc2C1=O`: the cell count in assay [1] was 325. The inhibition in assay [1] was 5.2% (inactive); in assay [3], -54.5% (inactive); in assay [7] it was 14.6% (inactive); in assay [8] it was 6.42% (inactive). In addition, the inhibition of aggregation in assay [2] was -1.9% (inactive). Also, the nuclei count in assay [2] is 91.2%; in assay [3], 107%. Also, the fluorescence slope in assay [4] was -0.585 (inactive); in assay [6], 0.00348 (inactive). The NADPH fluorescence slope in assay [5] is -3e-05 (inactive).
For the molecule `O=C(O)CC1CCCC(c2ccccc2)C1=O` (centres undefined), the cell count in assay [1] was determined as 658. In addition, the inhibition is -6.5% (inactive) in assay [1], 108% (active) in assay [3], 8.33% (inactive) in assay [7] and 11.2% (inactive) in assay [8]. For the same molecule, the inhibition of aggregation in assay [2] was -35% (inactive). Also, the nuclei count in assay [2] was found to be 103%; in assay [3], 102%. Further, the fluorescence slope in assay [4] is -0.544 (inactive); in assay [6] it was 0.00508 (inactive). The NADPH fluorescence slope in assay [5] was -7.4e-06 (inactive).
As for `O=C1c2cccnc2C(O)N1Cc1ccc(F)cc1` (centres undefined), the cell count in assay [1] was found to be 375. The inhibition in assay [1] was 1.1% (inactive); in assay [3] it was -11.7% (inactive); in assay [7], 10.8% (inactive); in assay [8] it was 17.7% (inactive). Also, in assay [2], the inhibition of aggregation is 13.7% (inactive). In addition, the nuclei count was 118% in assay [2] and 116% in assay [3]. The fluorescence slope in assay [4] was -0.354 (inactive); in assay [6], 0.00468 (inactive). Further, the NADPH fluorescence slope in assay [5] is -8.5e-05 (inactive).

The values above are taken from PubChem BioAssay.
